Laboratory results as given in publication PMC7210785 (Cancer cell, 2019).

Biological target: T1, RNF2 (Homo sapiens, UniProt Q99496)
T1 sequence (Q99496 2-336): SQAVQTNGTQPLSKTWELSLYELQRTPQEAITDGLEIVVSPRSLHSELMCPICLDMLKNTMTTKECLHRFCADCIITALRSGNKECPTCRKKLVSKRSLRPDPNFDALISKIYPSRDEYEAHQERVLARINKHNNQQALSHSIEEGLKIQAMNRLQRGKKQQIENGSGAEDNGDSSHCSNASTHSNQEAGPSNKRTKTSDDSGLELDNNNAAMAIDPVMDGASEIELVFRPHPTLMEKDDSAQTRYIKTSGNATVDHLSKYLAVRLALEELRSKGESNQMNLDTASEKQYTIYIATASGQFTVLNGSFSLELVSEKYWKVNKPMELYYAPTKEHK
Type: cell-based
Method in brief: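 RNF2-PRC1 complex immunoprecipitated from PC3 cells, washed, then preincubated with test compound for 30 min at 4 °C. Products run on SDS-PAGE and immunoblotted with anti-H2A. In cells, histones acid-extracted (0.4N H2SO4) from nuclear extracts and probed for H2A/H2AUb.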

IC50: ~470 nM
Substance: GW-516 [compound 4]
